# Assay outcomes (PubChem)
# Thrombin inh: thrombin (human) inhibition; alpha-thrombin, Boc-VPR-AMC fluorogenic substrate cleavage; inhibition, % at 5 µM; 0.26% of 220,000 active;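 active = inhibition at or above 40%; inactive = inhibition below 40%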;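 also: 0% = enzyme with no compound and 100% = wells without enzyme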
#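 System – human alpha-thrombin · Medium – pH 7.5 Tris (50 mM) with NaCl 150 mM, Tween 20 0.05% · Compound – single-point dosing at 5 µM, 0.2% DMSO · Incubation – enzyme reaction carried out at room temperature · Technique – fluorescence of released AMC, ex 355 nm, em 460 nm · Read-out basis – % inhibition of thrombin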
# FXIIa inh 1536: factor XIIa (human) inhibition; P00748; purified FXIIa, Boc-QGR-AMC fluorogenic substrate, 2 h; inhibition, % at 5 µM; 0.3% of 220,000 active; AID 800; in the data active = inhibition above about 40%;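 also: 0% = enzyme with no compound and 100% = blank without enzyme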
# KLK5 inh: kallikrein 5 (human) inhibition | inhibition, % at 5 µM | recombinant hK5, fluorogenic AMC substrate cleavage | Q9Y337 | 0.59% of 210,000 active;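 active = inhibition of 40% or more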;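 also: 0% = enzyme controls without compound and 100% = no-enzyme blanks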
# Target sequence (Q9Y337 67-293 limits assumed): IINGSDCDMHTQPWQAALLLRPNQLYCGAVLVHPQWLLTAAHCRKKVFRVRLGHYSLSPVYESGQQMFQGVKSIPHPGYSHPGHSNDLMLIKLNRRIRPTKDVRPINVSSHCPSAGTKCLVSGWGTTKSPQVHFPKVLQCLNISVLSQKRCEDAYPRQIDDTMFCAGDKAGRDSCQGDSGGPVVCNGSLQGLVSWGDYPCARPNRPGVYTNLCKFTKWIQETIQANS
# FXIa inh: blocks human coagulation factor XIa protease activity | P03951 | purified FXIa, Boc-Glu-Ala-Arg-AMC fluorogenic substrate | inhibition, % at 5 µM | 0.14% of 220,000 active;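 active = inhibition of at least 40%; inactive = inhibition below 40%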;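 also: fluorescence of freed AMC excited at 355 nm; 0% = enzyme without compound and 100% = no enzyme blank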
# Furin inhibitor: blocks human furin protease activity. P09958. purified furin, fluorogenic substrate cleavage. inhibition, % at 20 µM or 30 µM. 0.061% of 220,000 active. AID 463115; in the data active = inhibition above about 25%
# The depositor's hits bear a star; . = not tested or not shown. The list is not random: actives were taken first. Their share in the collection is about 1.1%.
SMILES,Thrombin inh,FXIIa inh 1536,KLK5 inh,FXIa inh,Furin inhibitor
C=CCOC(=O)C1=C(C)Nc2[nH]c(=O)[nH]c(=O)c2C1c1ccccc1 (stereo unspecified),10.2,25.0,18.5,67.3*,-8.2
Cn1c(=O)c2c(nc(N/N=C/c3cccs3)n2C)n(C)c1=O,-3.8,9.1,-7.3,4.3,13.4
CCOc1ccccc1NC(=O)CN1C(=O)CSC(C)C1=O (stereo unspecified),-2.0,7.2,1.7,0.7,-29.1
CCCc1nc2ccccc2c(C(=O)OCC(=O)N2CCc3ccccc32)c1CC,12.1,36.5,58.5*,20.1,-6.1
O=[N+]([O-])c1ccc(CN2CCN(Cc3c[nH]c4ccccc34)CC2)cc1,-5.7,5.3,-0.7,2.7,-19.4
O=[N+]([O-])c1cccc(-c2cc3cccc[n+]3cc2-c2cccc([N+](=O)[O-])c2)c1,31.8,15.5,45.5*,8.6,-9.3
CCCN(CCC)CCCNS(=O)(=O)c1ccc2c(c1)oc(=O)n2C,0.1,26.3,1.1,9.8,-20.7
CC(=O)Nc1ccc(NC(=O)CCn2c(=S)oc3ccccc32)cc1,28.1,48.8*,19.1,26.4,-19.6
COc1ccc(Nc2nnc(SCC(=O)Nc3ccc4[nH]c(=O)[nH]c4c3)s2)cc1,-4.1,-0.2,-3.4,-1.0,-20.0
COc1ccccc1NC(=O)c1csc2c1CCCC2,2.9,1.8,63.1*,1.1,-18.7
Cc1noc(C)c1COc1ccc(C(=O)NCc2ccccn2)cc1,4.0,11.1,41.0*,-6.6,-18.6
COc1ccc(N(C(C)C(=O)NC2CCCCCC2)S(C)(=O)=O)cc1 (stereo unspecified),28.3,12.9,61.8*,3.1,1.6
CCCCCN1C=CC=C/C1=C\C=C(C#N)C#N,-3.1,6.3,-7.1,5.6,-13.2
CN(C)S(=O)(=O)Oc1ccsc1C(=O)Nc1ccc(Cl)c(Cl)c1,-1.6,42.0*,3.4,13.0,-15.8
O=C(NCCO)/C(=C\c1ccc(Br)cc1)NC(=O)c1cccs1,-1.9,10.1,-6.0,3.3,-17.4
Cc1noc(C)c1COc1ccc(C(=O)Nc2ccccc2)cc1,-11.3,7.9,3.9,-2.8,-30.0
COc1ccccc1NC(=O)c1sc2ncn(Cc3cccc(C)c3)c(=O)c2c1C,100.2*,5.8,43.6*,6.6,-5.9
COc1ccccc1C(=O)n1nc(-c2ccccc2)nc1NCc1ccco1,85.1*,13.1,-4.6,4.8,6.6
COc1ccc(-n2ncc3c(NCc4ccco4)ncnc32)cc1,0.5,17.0,-6.5,3.6,-21.6
Cc1sc2cc(-c3cccc([N+](=O)[O-])c3)c(-c3cccc([N+](=O)[O-])c3)c[n+]2c1C,1.3,16.2,-22.9,6.8,-10.0
CCn1c(SCC(=O)Nc2cccnc2Cl)nnc1-c1ccccc1,25.1,105.9*,62.0*,8.1,0.0
O=C(CN1C(=O)c2cccc3cccc1c23)NCc1ccc2c(c1)OCO2,19.6,104.7*,41.3*,1.5,-11.0
CCOc1ccc(Br)cc1-c1noc(-c2cccs2)n1,6.9,11.4,47.7*,-5.0,-7.5
CN(C)S(=O)(=O)Oc1ccsc1C(=O)Nc1ccc(C(F)(F)F)cc1,-2.4,2.7,-7.0,-4.5,-12.8
COC(=O)CON1C(=O)c2ccccc2C1=O,-8.7,4.0,-21.4,0.1,-13.2
SMILES,Thrombin inh,FXIIa inh 1536,KLK5 inh,FXIa inh,Furin inhibitor
Cc1cccc(Nc2nc(N)nc(CCl)n2)c1,48.7*,18.6,33.3,29.5,-2.4
CSCCC(C(=O)OC1CCOC1=O)N1C(=O)c2ccccc2C1=O (stereo unspecified),8.6,4.1,0.0,-3.4,-22.7
C=CCn1c(Cc2cccs2)nnc1SCC(=O)Nc1ccc(OC)c(OC)c1,3.3,19.6,-6.8,-0.7,-12.0
CCOc1cc(/C=C(/C#N)C(=O)Nc2ccc(O)cc2)cc(Br)c1O,1.0,13.3,-6.9,4.3,-6.0
CCOC(=O)c1c(NC(=O)CSc2ncccn2)sc2c1CCN(Cc1ccccc1)C2,39.2,5.1,43.2*,6.3,2.2
CCOc1ccc(N(C(C)=O)c2nc(C)cc(C)c2C#N)cc1,27.5,21.8,51.5*,18.5,-19.8
CCCCn1c(SCC(=O)Nc2cc(C(F)(F)F)ccc2Cl)nnc1C(CC)N(C)C (stereo unspecified),-7.0,5.4,-15.1,0.4,-1.5
COc1cccc(N2C(=O)CC(NNc3nc4ccccc4s3)C2=O)c1 (stereo unspecified),19.0,14.2,40.3*,17.5,-4.0
CC(C)OCCCNS(=O)(=O)c1ccc2c(c1)oc(=O)n2C,14.0,21.2,41.5*,16.3,-17.9
COc1ccc2[nH]c3c(NCCCN4CCCC4=O)ncnc3c2c1,0.2,-4.8,54.2*,0.8,-11.2
Cc1cc(C)c(NS(=O)(=O)c2ccc3c(c2)NC(=O)CC(=O)N3)c(C)c1,-5.7,13.2,-15.4,4.2,-19.2
COc1ccc(N(C(=O)c2ccco2)S(=O)(=O)c2cccc([N+](=O)[O-])c2)cc1,57.5*,21.9,-4.8,19.5,-26.1
CCN(CC)CCN(C(=O)c1c(F)cccc1F)c1nc2cc(C)cc(C)c2s1,3.1,8.5,-7.0,0.5,-17.7
NC(=O)C1(N2CCCCC2)CCN(C(=S)Nc2ccc(S(N)(=O)=O)cc2)CC1,-3.2,1.4,0.3,-3.6,-8.6
COC(=O)c1[nH]c(C)c(/C(O)=C2\C(=O)C(=O)N(CCN3CCOCC3)C2c2ccco2)c1C (stereo unspecified),0.0,7.0,1.9,1.9,-12.2
O=C1CC(c2ccccc2)CC(=O)C1=CN1CCCC1 (stereo unspecified),-8.1,5.2,-7.7,-5.2,32.6*
CCCC(=O)n1nc(-c2cccnc2)nc1NCc1cccs1,100.1*,13.1,.,6.7,-16.2
CCOc1cc(NC(=S)NCCCN2CCOCC2)c(OCC)cc1NC(=O)c1ccc(C)cc1,14.4,52.1*,40.8*,27.2,2.2
Cc1ccc2c(CN3CCN(Cc4ccc5c(c4)OCO5)CC3)cc(=O)oc2c1C,1.1,37.1,-4.8,45.7*,-28.6
COCCCNC(=O)c1c(N)n(-c2ccc3c(c2)OCO3)c2nc3ccccc3nc12,-0.1,-10.8,104.6*,-9.1,-20.9
Cn1c(SCC(=O)NCc2cccs2)nnc1-c1cccs1,16.3,14.7,51.6*,9.6,-8.1
COc1ccc(CCc2nnc(CCC(=O)NCc3cc(C(C)C)no3)o2)cc1,-4.3,13.4,5.6,1.9,-8.7
CCS(=O)(=O)n1nc(-c2cccnc2)nc1NCc1ccc(F)cc1,14.9,4.0,.,0.8,-21.1
CNc1ccccc1NC(=O)CCn1c(=S)oc2ccccc21,0.3,6.8,0.2,-0.9,-18.9
O=C(/C=C/c1c(F)cccc1Cl)c1ccc(O)cc1,-15.7,1.2,-2.5,-4.1,-25.8
CCc1cccc(NC(=O)Cc2ccc([N+](=O)[O-])cc2)c1,29.3,23.2,51.5*,40.9*,-7.1
CCN(c1ccc(N=Cc2c(O)n(Cc3ccc(OC)cc3)c(=O)c3ccccc23)cc1)C(C)C,4.4,7.6,-8.1,0.0,-13.7
CCOC(=O)c1c(C)n(C)c2ccc(OC)c(NC(=O)CN3CCSCC3)c12,-7.1,4.6,21.5,-8.2,-21.4
O=c1c2ccccc2nc2n1CCCCC2,3.2,17.1,-22.1,2.6,-3.2
Cn1c(CNC(=O)Nc2ccccc2Cl)nnc1SCc1ccccc1,24.8,16.6,43.3*,18.2,-10.9
